Assay results: PMC11247636 (ACS Medicinal Chemistry Letters, 2024)

Tests used:
[1] = Oral bioavailability and pharmacokinetics in Slc3a1-knockout mice; type: in vivo; settings: male, mouse, plasma, 150 umol/kg
How it was run: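 Male Slc3a1-knockout mice (4 per route) received a single oral gavage of 150 μmol/kg in normal saline (100 μL) or a tail-vein iv dose of 30 μmol/kg. About 60 μL saphenous blood was drawn pre-dose and at 5, 15, 30 min and 1, 4, 8, 24 h. Plasma was stored at −80 °C. Parent and mixed-disulfide metabolite were quantified by LC-MS/MS against synthetic metabolite standard. F was derived from oral versus iv exposure.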

[2] = L-cystine crystallization inhibition assay; settings: from EC50 values
How it was run: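 Supersaturated L-cystine (2.9 mM in Millipore water) was incubated with varying test compound concentrations for 72 h at room temperature, then centrifuged. L-cystine remaining in the supernatant was measured. EC50 came from dose–response curves, and relative potency was expressed as a ratio of EC50 values against reference inhibitors.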

[3] = system: L-cystine stone formation in Slc3a1-knockout mouse model of cystinuria; test: In vivo efficacy in Slc3a1-knockout mouse model of cystinuria; set-up: species or system Slc3a1-knockout male mice; settings: 150 μmol/kg by gavage daily for 8 weeks

N[C@@H](CSSC[C@H](N)C(=O)N1CCC2(CCCN2)CC1)C(=O)N1CCC2(CCCN2)CC1 [compound 3, 8-L-cystinyl bis(1,8-diazaspiro[4.5]decane)]
CL/F [1]: 133 mL/min/kg | Vd/F [1]: 7 L/kg | Fold more potent than CDME in inhibiting L-cystine crystallization [2]: about 120 × | Fold more potent than LH708 in inhibiting L-cystine crystallization [2]: about 2 × | Fold more potent than CDME in inhibiting L-cystine crystallization ([2]; listed as LH1753): 120 × | Fold more potent than LH708 in inhibiting L-cystine crystallization ([2]; listed as LH1753): 2 × | Effect on growth [3]: no adverse effect on growth | Mice with stones in treated group ([3]; water group 28 of 51): 1 out of 25
